Calls of active or inactive are those of the source. The calls are words filed in the database; no cut-off is given here.
Tests used:
Toll-like receptor 4 [1] = target: T1, Toll-like receptor 4 (Homo sapiens, UniProt O00206); assay: Inhibition of LPS-induced TLR4 activation (unknown origin) expressed in HEK293 Blue cells compound treated for 30 mins prior LPS treatment measured after 2 to 4 hrs by spectrophotometry; format: cell-based
How it was run: (§1)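 HEK-Blue cells stably transfected with TLR4, MD-2 and CD14 carry a secreted alkaline phosphatase reporter under an NF-κB/AP-1-inducible promoter. TLR4 activation by endotoxin was monitored through secreted alkaline phosphatase.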

Toll-like receptor 4 [2] = target: T1, Toll-like receptor 4; assay: Agonist activity at human TLR4 expressed in HEK293 cells co-transfected with human MD-2/CD14 assessed as receptor signal after 2 to 4 hrs by dual luciferase reporter gene assay; format: cell-based
How it was run: (§2)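 Cells were treated with increasing compound concentrations, with or without LPS stimulation (5 nM). Signal is dual-luciferase, normalized, and representative of three independent experiments.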

[3] = target: T2, Toll-like receptor 4 (Mus musculus) (UniProt Q9QUK6); assay: Agonist activity at mouse TLR4 expressed in HEK293 cells co-transfected with mouse MD-2/CD14 assessed as receptor signal after 2 to 4 hrs by dual luciferase reporter gene assay; format: cell-based; how it was run: as §2
T2 sequence (whole entry): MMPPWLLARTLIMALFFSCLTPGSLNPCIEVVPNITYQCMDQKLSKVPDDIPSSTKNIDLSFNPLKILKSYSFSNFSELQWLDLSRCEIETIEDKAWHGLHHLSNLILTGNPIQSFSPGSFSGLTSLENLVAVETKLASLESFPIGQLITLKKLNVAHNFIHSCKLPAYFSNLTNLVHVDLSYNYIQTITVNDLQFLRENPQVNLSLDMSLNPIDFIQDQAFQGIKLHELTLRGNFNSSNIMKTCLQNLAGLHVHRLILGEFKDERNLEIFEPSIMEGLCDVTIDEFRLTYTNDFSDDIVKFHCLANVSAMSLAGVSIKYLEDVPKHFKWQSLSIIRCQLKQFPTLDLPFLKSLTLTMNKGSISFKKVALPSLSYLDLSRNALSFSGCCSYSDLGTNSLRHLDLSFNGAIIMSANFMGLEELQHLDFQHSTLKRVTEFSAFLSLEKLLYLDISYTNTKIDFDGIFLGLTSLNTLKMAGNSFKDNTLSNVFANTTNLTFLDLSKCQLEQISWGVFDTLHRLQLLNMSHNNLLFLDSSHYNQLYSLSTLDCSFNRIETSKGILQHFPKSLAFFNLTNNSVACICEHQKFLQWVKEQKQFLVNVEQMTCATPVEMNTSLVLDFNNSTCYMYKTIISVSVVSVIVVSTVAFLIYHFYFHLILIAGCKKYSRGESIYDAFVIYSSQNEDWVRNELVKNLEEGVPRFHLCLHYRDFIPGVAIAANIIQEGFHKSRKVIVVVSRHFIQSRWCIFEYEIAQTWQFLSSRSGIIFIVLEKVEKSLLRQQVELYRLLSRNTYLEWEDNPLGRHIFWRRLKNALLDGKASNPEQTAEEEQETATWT

Toll-like receptor 4 [4] = target: T1, Toll-like receptor 4; assay: Antagonist activity at human TLR4 expressed in HEK293 cells co-transfected with human MD-2/CD14 assessed as inhibition of LPS-stimulated receptor signal after 2 to 4 hrs by dual luciferase reporter gene assay; format: cell-based; how it was run: as §2
[5] = target: T2, Toll-like receptor 4 (Mus musculus); assay: (§3) Antagonist activity at mouse TLR4 expressed in HEK293 cells co-transfected with mouse MD-2/CD14 assessed as inhibition of LPS-stimulated receptor signal after 2 to 4 hrs by dual luciferase reporter gene assay; format: cell-based; how it was run: as §2
Toll-like receptor 4 [6] = target: T1, Toll-like receptor 4; assay: Agonist activity at TLR4 (unknown origin) expressed in HEK293 Blue cells measured after 2 to 4 hrs by spectrophotometry; format: cell-based; how it was run: as §1
HEK293 = assay: Cytotoxicity against HEK-Blue cells after 3 hrs by MTT assay; format: cell-based; details: human, hek293, 3 h
Toll-like receptor 4 [7] = target: T3, Toll-like receptor 4 (Mus musculus, UniProt Q9QUK6); assay: as §3; format: cell-based; how it was run: as §2
T3 sequence (Q9QUK6 whole entry): T2 sequence (whole entry)

[8] = target: T2, Toll-like receptor 4 (Mus musculus); assay: Antagonist activity at mouse TLR4 in mouse BMDM cells assessed as inhibition of LPS-stimulated IL-6 production compound treated for 1 hr before LPS challenge by ELISA; format: cell-based
How it was run: (§4)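 Bone marrow-derived murine macrophages in RPMI with 10% FBS were pretreated with compound (0–2 µM), and LPS was added 1 hour later. After overnight incubation, IL-6 and TNF-α in the medium were measured by ELISA. Cells not given LPS served as negative controls.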

[9] = target: T2, Toll-like receptor 4 (Mus musculus); assay: Antagonist activity at mouse TLR4 in mouse BMDM cells assessed as inhibition of LPS-stimulated TNFalpha production compound treated for 1 hr before LPS challenge by ELISA; format: cell-based; how it was run: as §4
[10] = Amphiphilicity of the compound assessed as critical micelle concentration by spectrofluorophotometry; format: physicochemical
How it was run: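 The CMC in aqueous solution was determined from the polarity-dependent change in the fluorescence spectrum of pyrene as it partitions into micelles formed by the compound.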

[11] = target: T2, Toll-like receptor 4 (Mus musculus); assay: Activation of mouse TLR4 in mouse BMDM cells by ELISA; format: cell-based
Toll-like receptor 4 [12] = target: T1, Toll-like receptor 4; assay: Agonist activity at TLR4 (unknown origin) expressed in HEK293 Blue cells measured after 2 to 4 hrs by spectrophotometry
[13] = target: T2, Toll-like receptor 4 (Mus musculus); assay: Antagonist activity at mouse TLR4 in mouse BMDM cells assessed as inhibition of LPS-stimulated IL-6 production at 1 to 2 uM for 1 hr before LPS treatment by ELISA; format: cell-based; how it was run: as §4
[14] = target: T2, Toll-like receptor 4 (Mus musculus); assay: Antagonist activity at mouse TLR4 in mouse BMDM cells assessed as inhibition of LPS-stimulated TNFalpha production at 1 to 2 uM for 1 hr before LPS treatment by ELISA; format: cell-based; how it was run: as §4
[15] = target: T2, Toll-like receptor 4 (Mus musculus); assay: Antagonist activity at mouse TLR4 in mouse BMDM cells assessed as inhibition of LPS-stimulated IL-6 production at 0.1 to 0.5 uM for 1 hr before LPS treatment by ELISA; format: cell-based; how it was run: as §4
[16] = target: T2, Toll-like receptor 4 (Mus musculus); assay: Antagonist activity at mouse TLR4 in mouse BMDM cells assessed as inhibition of LPS-stimulated TNFalpha production at 0.1 to 0.5 uM for 1 hr before LPS treatment by ELISA; format: cell-based; how it was run: as §4
Mus musculus = assay: Immunosuppressive C57/B16 mouse assessed as inhibition of LPS-induced immune activation measured as TNFalpha secretion at 2 x 10^-7 mol, ip 1 hr prior LPS challenge by ELISA; format: functional, organism-based
How it was run: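 C57/Bl6 mice were given compound i.p. at 2·10^-7 mol/mouse, then LPS i.p. (1·10^-9 mol/mouse) 1 hour later. Sera were collected three hours after LPS and serum TNF-α concentration was determined.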

T1 sequence (O00206 whole entry): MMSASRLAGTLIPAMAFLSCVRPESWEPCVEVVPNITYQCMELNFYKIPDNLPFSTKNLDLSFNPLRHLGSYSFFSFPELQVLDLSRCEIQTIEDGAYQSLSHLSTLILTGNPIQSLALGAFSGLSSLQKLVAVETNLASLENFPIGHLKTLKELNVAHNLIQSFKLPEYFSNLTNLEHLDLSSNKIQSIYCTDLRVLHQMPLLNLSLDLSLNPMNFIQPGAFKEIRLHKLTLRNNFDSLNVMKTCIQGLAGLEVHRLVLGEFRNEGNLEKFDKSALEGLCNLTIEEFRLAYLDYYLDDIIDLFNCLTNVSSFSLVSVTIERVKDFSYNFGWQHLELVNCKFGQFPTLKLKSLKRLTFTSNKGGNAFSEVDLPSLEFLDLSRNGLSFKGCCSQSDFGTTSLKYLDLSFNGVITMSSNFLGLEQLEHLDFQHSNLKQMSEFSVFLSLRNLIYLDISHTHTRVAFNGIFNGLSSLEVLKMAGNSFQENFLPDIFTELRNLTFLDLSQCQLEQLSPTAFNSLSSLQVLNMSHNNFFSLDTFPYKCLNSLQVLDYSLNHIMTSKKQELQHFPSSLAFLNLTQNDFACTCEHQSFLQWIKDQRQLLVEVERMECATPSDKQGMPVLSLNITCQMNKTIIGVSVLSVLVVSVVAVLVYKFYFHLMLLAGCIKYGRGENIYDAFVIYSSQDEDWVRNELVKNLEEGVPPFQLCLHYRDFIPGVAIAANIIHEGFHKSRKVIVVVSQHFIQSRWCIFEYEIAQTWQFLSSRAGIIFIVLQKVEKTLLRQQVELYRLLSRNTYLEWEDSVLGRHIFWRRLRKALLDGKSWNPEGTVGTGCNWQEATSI

| inhibition (Toll-like receptor 4 [1]) | Activity (Toll-like receptor 4 [2]) | Activity [3] | Activity (Toll-like receptor 4 [4]) | Activity [5] | IC50 (Toll-like receptor 4 [1]) | Activity (Toll-like receptor 4 [6]) | IC50 (Toll-like receptor 4 [4]) | inhibition (Toll-like receptor 4 [4]) | inhibition [5] | IC50 (Toll-like receptor 4 [7]) | CMC [10] | Activity (Toll-like receptor 4 [12]) | SMILES | Activity (HEK293) | other results |
| --- | --- | --- | --- | --- | --- | --- | --- | --- | --- | --- | --- | --- | --- | --- | --- |
| inactive | inactive | inactive | inactive | inactive | – | – | – | – | – | – | – | – | CCCCCC(=O)O[C@@H]1[C@@H](OC(=O)CCCCC)[C@@H](OC)O[C@H](Cn2cc(CN(CCNC(=S)NCCN)CCNC(=S)NCCN)nn2)[C@H]1OC(=O)CCCCC | – | – |
| Dose-dependent effect | inactive | inactive | – | – | 1300 nM | inactive | 1400 nM | Dose-dependent effect | Dose-dependent effect | 800 nM | 97.7 µM | inactive | CCCCCC(=O)O[C@@H]1[C@H](OC(=O)CCCCC)[C@@H](O[C@H]2O[C@H](CSCCN)[C@@H](OC(=O)CCCCC)[C@H](OC(=O)CCCCC)[C@H]2OC(=O)CCCCC)O[C@H](CSCCN)[C@H]1OC(=O)CCCCC | Non-toxic | inhibition [8]: inactive; inhibition [9]: inactive; Activity [11]: inactive |
| inactive | inactive | inactive | inactive | inactive | – | – | – | – | – | – | – | – | CCCCCCCCCCCCCCO[C@H]1[C@@H](OC)O[C@H](CSCCN)[C@@H](O)[C@@H]1OCCCCCCCCCCCCCC | – | – |
| Dose-dependent effect | inactive | inactive | – | – | 5000 nM | inactive | 600 nM | Dose-dependent effect | Dose-dependent effect | 600 nM | 10.9 µM | inactive | CCCCCC(=O)O[C@@H]1[C@H](OC(=O)CCCCC)[C@@H](O[C@H]2O[C@H](Cn3cc(CNC(=S)NCCN)nn3)[C@@H](OC(=O)CCCCC)[C@H](OC(=O)CCCCC)[C@H]2OC(=O)CCCCC)O[C@H](Cn2cc(CNC(=S)NCCN)nn2)[C@H]1OC(=O)CCCCC | Non-toxic | – |
| inactive | inactive | inactive | inactive | inactive | – | – | – | – | – | – | – | – | CCCCCCO[C@H]1[C@@H](OC)O[C@H](CSCCN)[C@@H](O)[C@@H]1OCCCCCC | – | – |
| inactive | inactive | inactive | inactive | inactive | – | – | – | – | – | – | – | – | CCCCCCCCCCCCCCO[C@@H]1[C@H](OCCCCCCCCCCCCCC)[C@@H](O[C@H]2O[C@H](CSCCN)[C@@H](OCCCCCCCCCCCCCC)[C@H](OCCCCCCCCCCCCCC)[C@H]2OCCCCCCCCCCCCCC)O[C@H](CSCCN)[C@H]1OCCCCCCCCCCCCCC | – | – |
| Dose-dependent effect | inactive | inactive | – | – | 600 nM | inactive | 200 nM | Dose-dependent effect | Dose-dependent effect | 200 nM | 350 µM | inactive | CCCCCC(=O)O[C@@H]1[C@H](OC(=O)CCCCC)[C@@H](O[C@H]2O[C@H](Cn3cc(CN(CCN)CCN)nn3)[C@@H](OC(=O)CCCCC)[C@H](OC(=O)CCCCC)[C@H]2OC(=O)CCCCC)O[C@H](Cn2cc(CN(CCN)CCN)nn2)[C@H]1OC(=O)CCCCC | Non-toxic | inhibition [13]: Dose-dependent effect; inhibition [14]: Dose-dependent effect; inhibition [15]: inactive; inhibition [16]: inactive; inhibition (Mus musculus): Active |
| inactive | inactive | inactive | inactive | inactive | – | – | – | – | – | – | – | – | CCCCCCO[C@@H]1[C@H](OCCCCCC)[C@@H](O[C@H]2O[C@H](CSCCN)[C@@H](OCCCCCC)[C@H](OCCCCCC)[C@H]2OCCCCCC)O[C@H](CSCCN)[C@H]1OCCCCCC | – | – |
| Dose-dependent effect | inactive | inactive | – | – | 3700 nM | inactive | 3900 nM | Dose-dependent effect | Dose-dependent effect | 3300 nM | 59.7 µM | inactive | CCCCCC(=O)O[C@@H]1[C@@H](OC(=O)CCCCC)[C@@H](OC)O[C@H](CSCCNC(=S)NCCN(CCN)CCN)[C@H]1OC(=O)CCCCC.Cl | Non-toxic | inhibition [8]: inactive; inhibition [9]: inactive; Activity [11]: inactive |
| inactive | inactive | inactive | inactive | inactive | – | – | – | – | – | – | – | – | CCCCCCO[C@@H]1[C@@H](OCCCCCC)[C@@H](OC)O[C@H](CN)[C@H]1OCCCCCC | – | – |

From ChEMBL document CHEMBL3352094, “Trehalose- and glucose-derived glycoamphiphiles: small-molecule and nanoparticle Toll-like receptor 4 (TLR4) modulators” (J Med Chem, 2014)
